# An excerpt weighted towards active compounds, which were near 3.7% of everything screened.
# NPY-Y2 antag = antagonists of human neuropeptide Y receptor Y2; P49146; NPY-Y2 expressing cells, antagonist mode; inhibition, % at 2.7 µM; 140,000 compounds, 0.99% hits; AID 793; in the data active = inhibition above about 17%;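 also: 0% = vehicle with agonist challenge and 100% = reference antagonist with challenge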
# KCC2 mod = modulators of human KCC2 chloride dependent transport; B-score of Tl+ flux slope (higher = more flux/activation; lower = inhibition) at 10 µM; 190,000 compounds, 2.2% hits; Q9H2X9; KCC2 cells, thallium flux FluoZin-2 fluorescence;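 active = thallium flux slope and its plate-corrected score both differing from the plate sample mean at a set confidence after two filtering rounds, in either direction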;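 also: slope of fluorescence scaled to starting intensity during 10 to 20 s after thallium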
# NPY-Y2 PAM-ag = human NPY-Y2 potentiation or agonism, primary screen; P49146; cells expressing NPY-Y2, potentiator/agonist read-out; activation, % at 3.6 µM; 220,000 compounds, 0.45% hits; AID 1359; in the data active = activation above about 27%;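 also: cells stimulated with NPY near EC25 plus isoproterenol at EC100; 0% = vehicle plus submaximal agonist and 100% = vehicle plus saturating agonist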
# NPY-Y1 PAM-ag = human NPY-Y1 potentiation or agonism, primary screen | 220,000 compounds, 0.37% hits | AID 1304 | activation, % at 3.6 µM | NPY-Y1 expressing cells, potentiator/agonist activation | P25929; in the data active = activation above about 33%, passing the limit was not always enough;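 also: cells stimulated with NPY at EC10 then isoproterenol at EC100; 0% = low agonist plus stimulus and 100% = saturating agonist plus stimulus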
# NPY Y1 blocker = blocks the human neuropeptide Y Y1 receptor | P25929 | HEK293-CNG Y1 cells, membrane potential fluorescence; NPY at EC95, then isoproterenol | inhibition, % at 3.6 µM | 200,000 compounds, 1% hits | AID 1040;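 active = inhibition above the campaign mean inhibition of all tested compounds plus 3 SD, cut at about 20% in these data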;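 also: 0% = DMSO wells given NPY plus isoproterenol and 100% = isoproterenol alone without NPY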
#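 material = HEK293 cells with Y1 receptor plus CNG channel | also added = NPY 25 nM then isoproterenol 1 µM plus Ro 20-1724 25 µM | schedule = dye 3 h, compound 60 min room temperature, stimulation 45 min | measured by = membrane potential fluorescence | benchmarks = high control isoproterenol alone, low control NPY with isoproterenol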
# Furin inhibitor = blocks human furin protease activity; P09958; purified furin, fluorogenic substrate cleavage; inhibition, % at 20 µM or 30 µM; 220,000 compounds, 0.061% hits; AID 463115; in the data active = inhibition above about 25%
# Target sequence (P09958 108-714 limits assumed): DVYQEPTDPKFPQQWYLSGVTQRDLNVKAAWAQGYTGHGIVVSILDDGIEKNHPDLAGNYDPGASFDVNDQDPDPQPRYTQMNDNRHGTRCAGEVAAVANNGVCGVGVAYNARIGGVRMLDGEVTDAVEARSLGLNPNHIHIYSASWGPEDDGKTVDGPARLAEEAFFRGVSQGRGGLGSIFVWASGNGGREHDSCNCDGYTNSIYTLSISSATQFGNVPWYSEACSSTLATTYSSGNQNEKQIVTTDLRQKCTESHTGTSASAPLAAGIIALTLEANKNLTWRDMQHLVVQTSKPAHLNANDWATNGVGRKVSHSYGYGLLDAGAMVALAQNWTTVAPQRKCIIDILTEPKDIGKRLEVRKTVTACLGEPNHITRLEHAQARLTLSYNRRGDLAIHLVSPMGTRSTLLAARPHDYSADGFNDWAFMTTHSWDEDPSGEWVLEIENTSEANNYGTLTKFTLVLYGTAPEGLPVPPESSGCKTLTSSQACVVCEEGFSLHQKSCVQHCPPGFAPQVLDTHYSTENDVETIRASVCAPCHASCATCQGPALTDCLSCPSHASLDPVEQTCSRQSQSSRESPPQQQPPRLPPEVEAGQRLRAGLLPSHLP
# NPY-Y2 pot conf = confirmation of human NPY-Y2 receptor potentiators or agonists; activation, % at 3.6 µM; AID 1539; shares compounds with NPY-Y2 PAM-ag; 450 compounds, 20% hits; cell-based NPY-Y2 potentiator/agonist assay; in the data active = activation above about 33%
# NPY-Y1 potentiator = potentiates or activates NPY-Y1, counter-screen for NPY-Y2 hits. shares compounds with NPY-Y2 PAM-ag. Y1 HEK293-CNG cells, membrane potential fluorescence. activation, % at 3.6 µM. 450 compounds, 20% hits. AID 1651; in the data active = activation above about 45%;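 also: cells stimulated with submaximal NPY then isoproterenol with phosphodiesterase inhibitor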
# NPY-Y1 ag 2 = activates human NPY-Y1, counter-screen for NPY-Y2 potentiators; shares compounds with NPY-Y2 PAM-ag; HEK293 Y1-CNGC, membrane potential fluorescence, agonism; activation, % at 3.6 µM; 450 compounds, 37% hits; AID 1702;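 active = activation above the mean of DMSO-only control wells plus 3 SD, cut at about 18% in these data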;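 also: cells stimulated with 1 µM isoproterenol plus the PDE inhibitor Ro 20-1724; 0% = isoproterenol with DMSO and no NPY and 100% = 40 nM NPY; Y1 agonists lower the membrane potential dye signal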
# CNGC inh = counter-screen for NPY-Y2 potentiators: inhibitors of CNG channel activity; shares compounds with NPY-Y2 PAM-ag; HEK293-CNG parental, isoproterenol cAMP, membrane potential fluorescence; inhibition, % at 3.6 µM; 450 compounds, 32% hits;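 active = inhibition above the control-well mean plus 3 SD of those wells, cut at about 22% in these data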;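 also: 0% = DMSO with isoproterenol and 100% = DMSO without isoproterenol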
# Y2 agonist ctr = NPY-Y2 agonism, counter-screen for Y2 potentiators. HEK293 Y2/CNGC cells, membrane potential fluorescence, agonist mode. 450 compounds, 56% hits. activation, % at 3.6 µM. AID 1710. shares compounds with NPY-Y2 PAM-ag;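 active = activation above the mean of solvent-only control wells plus 3 SD, cut at about 10% in these data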;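 also: cells stimulated by isoproterenol with no NPY added so direct agonism is tested; 0% = DMSO with isoproterenol alone and 100% = NPY at EC100 plus isoproterenol; agonism lowers probe fluorescence through less cAMP and CNG channel opening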
# * hit, by the source's call; / = not tested or not shown.
SMILES,NPY-Y2 antag,KCC2 mod,NPY-Y2 PAM-ag,NPY-Y1 PAM-ag,NPY Y1 blocker,Furin inhibitor,NPY-Y2 pot conf,NPY-Y1 potentiator,NPY-Y1 ag 2,CNGC inh,Y2 agonist ctr
Cc1ccc(O)c(-c2cc(-c3ccccc3[N+](=O)[O-])[nH]n2)c1,-7,-0.72,35*,31,-12,-17,34*,38,36*,33*,35*
CC(C)NC[C@H](O)COc1cccc2[nH]ccc12,/,-0.16,/,/,/,-30,/,/,/,/,/
Cc1ccc(-c2cnn(-c3cccc(C(F)(F)F)c3)c2N)cc1,9,/,35*,29,-2,-10,52*,58*,44*,32*,60*
CC1CCCCC1NS(=O)(=O)c1ccc(S(=O)(=O)NCc2ccncc2)cc1 (stereo unspecified),-3,0.5,37*,-3,-13,-14,7,-24,-13,1,0
N#Cc1cc(S(=O)(=O)c2ccc(Cl)cc2)c(N)[nH]c1=O,/,2.2,54*,-14,5,-4,0,-2,-4,3,10
Cc1cc(SC(C)C(=O)NCC(=O)Nc2ccc(F)c(F)c2F)nc2ccccc12 (stereo unspecified),3,1.3,10,17,0,-9,/,/,/,/,/
COC(=O)c1cn(NC(=O)c2ccc([N+](=O)[O-])cc2Cl)c(=O)c2ccccc12,/,0.003,5,-16,-3,-19,/,/,/,/,/
Cc1ccccc1-n1c(=O)c2c(n3cnnc13)-c1ccccc1CC21CCCCC1,-1,-0.81,-19,4,-4,0,/,/,/,/,/
CCN(CC)S(=O)(=O)c1ccc2[nH]cc(C(=O)NCCC3=CCCCC3)c(=O)c2c1,-4,-2.5,34*,36,-11,-18,19,13,13,14,23*
O=C1c2ccccc2-c2onc3ccc(NCCCn4ccnc4)c1c23,34*,-1,38*,38,9,4,-3,-6,-11,-10,3
N=C1/C(=C\c2ccc(SCc3ccccc3)o2)C(=O)N=C2SC=NN12,/,1.3,-2,9,1,-12,/,/,/,/,/
Cc1ccc(S(=O)(=O)Nc2ccc3c4c(cccc24)CC3)c(C)c1,6,0.22,-4,-8,3,-24,/,/,/,/,/
COc1cccc(CN(C)C(=O)c2csc3c2CCCC3)c1OC,/,-0.17,-7,13,6,-21,/,/,/,/,/
O=C(CN1CCN(Cc2ccc(Cl)cc2)CC1)N/N=C/c1cccc(F)c1,/,-0.01,99*,16,/,-13,-6,-6,-14,3,1
Cn1cc(S(=O)(=O)N2CCN(c3ccccc3)CC2)c(=O)n(C)c1=O,0,-0.014,-2,7,-4,-15,/,/,/,/,/
O=C(O)C1CC1C(=O)Nc1cc(F)ccc1F (stereo unspecified),/,1.3,28*,7,-1,-23,-5,0,-1,0,-3
Oc1c(C2=NCCNC(C(F)(F)F)=C2)ccc2ccccc12,/,-0.55,31*,35,-12,-5,36*,50*,38*,32*,42*
CCc1noc(C)c1C(=O)Nc1nc(-c2cc(C)ccc2C)c(C)s1,1,1,-15,4,-2,-15,/,/,/,/,/
COCCCn1c(O)c(/C=C2\N=C(C#N)C(=Nc3ccc(C)cc3)O2)sc1=S,/,0.3,37*,27,/,-16,19,9,-2,-4,27*
COc1ccc(C(=O)NC(=S)NCc2cccnc2)cc1Br,/,1,-11,7,0,-14,/,/,/,/,/
C[C@H](NC(=O)c1nc[nH]c1C(=O)N[C@@H](CCCCNC(=O)OC(C)(C)C)C(=O)OC(C)(C)C)c1ccccc1,/,-0.63,/,/,/,-9,/,/,/,/,/
COc1ccc(NC(=O)CC2CCCC2)cc1S(=O)(=O)N1CCCCC1,3,0.38,3,-17,-2,-30,/,/,/,/,/
Cc1cc2ncn(-c3ncnc4sc(C)c(C)c34)c2cc1C,4,0.065,-10,-18,5,-9,/,/,/,/,/
CCN1C(=O)/C(=C2/C=Cc3ccccc3N2CC)SC1=S,/,-0.073,33*,35,-6,-6,39*,48*,43*,36*,48*
COc1ccccc1OCC(=O)Nc1nonc1NC(=O)COc1ccccc1OC,3,-0.96,14,-13,3,-4,/,/,/,/,/
SMILES,NPY-Y2 antag,KCC2 mod,NPY-Y2 PAM-ag,NPY-Y1 PAM-ag,NPY Y1 blocker,Furin inhibitor,NPY-Y2 pot conf,NPY-Y1 potentiator,NPY-Y1 ag 2,CNGC inh,Y2 agonist ctr
O=C(Nc1nonc1NC(=O)c1cccs1)c1cccs1,/,-1,31*,-13,6,-21,-6,-18,-18,-9,4
CC(=O)c1ccc(N2CCN(C(=S)Nc3ccc(Oc4ccccc4)cc3)CC2)cc1,/,-0.13,39*,12,-1,-10,1,-20,-9,-4,11*
CC(=O)c1ccc(NC(=O)Cn2c3ccccc3c3nc(=O)cc(C)n32)cc1,/,-0.64,-9,13,/,-11,/,/,/,/,/
Cc1sc2nc(SCc3ccc(C(=O)O)cc3)n(Cc3ccco3)c(=O)c2c1C,/,1,56*,27,/,-9,24,29,32*,17,22*
COCCc1ccc(OCC(O)CNC(C)C)cc1 (stereo unspecified),0,-1.1,65*,57,-7,-3,38*,39,34*,8,28*
CN(C)S(=O)(=O)c1cccc(NC(=O)CN2C(=O)C3C4C=CC(C4)C3C2=O)c1 (stereo unspecified),3,1.1,-21,-8,0,-19,/,/,/,/,/
CCc1ccc(S(=O)(=O)Nc2ccc(O)c3c(=O)cc(-c4ccccc4Cl)oc23)cc1,/,1.2,/,/,/,-28,/,/,/,/,/
COc1ccc(-c2ccnc3nc(N4CCN(c5ccccc5)CC4)nn23)cc1,1,/,-5,2,7,-14,/,/,/,/,/
CCc1noc(C)c1C(=O)Nc1ncc(C)s1,2,/,32*,25,-1,-3,-1,3,-1,2,-1
O=C(NCc1ccccc1Cl)NCc1ccccc1Cl,/,-0.48,99*,12,/,-11,-6,-7,-17,-4,5
NNC(=O)c1cccc(S(=O)(=O)Nc2cccc(C(F)(F)F)c2)c1,/,0.022,2,20,/,-21,/,/,/,/,/
CCCc1cc(-c2[nH]ncc2-c2ccc(C(=O)OCC)o2)c(O)cc1O,-2,-0.48,41*,26,-1,-22,20,19,10,13,22*

# Source: PubChem BioAssay (several laboratories)
